Test results reported in ChEMBL document CHEMBL2311361, “Diminutive effect on T and B-cell proliferation of non-cytotoxic α-santonin derived 1,2,3-triazoles: a report” (Eur J Med Chem, 2013).
Converted amounts (≈) assume the structure as drawn.

Key:
Plasmodium falciparum = assay: Antimalarial activity against chloroquine-resistant Plasmodium falciparum Smith; assay type: functional; conditions: read-out: ED50 (the source's name)
[1] = Cytotoxicity against in Balb/c mouse B cells at 10^-6 M after 48 hrs by MTT assay; assay type: cell-based; conditions: 1 µM
How it was run: (§1)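 Spleens taken aseptically from Balb/c mice (18–22 g). Single-cell suspension made in incomplete RPMI, RBCs lysed with Tris-ammonium chloride, cells washed, resuspended in complete RPMI and checked for viability by trypan blue. Cells seeded at 1 × 10⁶ cells/mL. Compounds in DMSO tested at 1×10⁻⁴, 1×10⁻⁵ and 1×10⁻⁶ M, 48 h, 37 °C, 5% CO₂.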

[2] = Cytotoxicity against in Balb/c mouse B cells at 10^-5 M after 48 hrs by MTT assay; assay type: cell-based; conditions: 10 µM; how it was run: as §1
[3] = Cytotoxicity against in Balb/c mouse T cells at 10^-6 M after 48 hrs by MTT assay; assay type: cell-based; conditions: t-cell, 1 µM; how it was run: as §1
[4] = Cytotoxicity against in Balb/c mouse T cells at 10^-5 M after 48 hrs by MTT assay; assay type: cell-based; conditions: t-cell, 10 µM; how it was run: as §1
[5] = Cytotoxicity against in Balb/c mouse T cells at 10^-4 M after 48 hrs by MTT assay; assay type: cell-based; conditions: t-cell, 100 µM; how it was run: as §1
[6] = Cytotoxicity against in Balb/c mouse B cells at 10^-4 M after 48 hrs by MTT assay; assay type: cell-based; conditions: 100 µM; how it was run: as §1
[7] = Immunostimulant activity in Balb/c mouse T cells assessed as inhibition of concanavalin A-induced cell proliferation at 10^-6 M after 48 hrs by MTT assay; assay type: functional; how it was run: as §1
[8] = Immunostimulant activity in Balb/c mouse T cells assessed as inhibition of concanavalin A-induced cell proliferation at 10^-5 M after 48 hrs by MTT assay; assay type: functional; how it was run: as §1
[9] = Immunostimulant activity in Balb/c mouse T cells assessed as inhibition of concanavalin A-induced cell proliferation at 10^-4 M after 48 hrs by MTT assay; assay type: functional; conditions: Mus musculus, Balb/c, T-cell, 48 h; how it was run: as §1
B = assay: Immunosuppressive activity in Balb/c mouse B cells assessed as inhibition of LPS-induced cell proliferation after 48 hrs by MTT assay; assay type: functional, cell-based; how it was run: as §1
[10] = Immunosuppressive activity in Balb/c mouse B cells assessed as inhibition of LPS-induced cell proliferation at 10^-6 M after 48 hrs by MTT assay; assay type: functional; how it was run: as §1
[11] = Immunosuppressive activity in Balb/c mouse B cells assessed as inhibition of LPS-induced cell proliferation at 10^-5 M after 48 hrs by MTT assay; assay type: functional; how it was run: as §1
[12] = Immunosuppressive activity in Balb/c mouse B cells assessed as inhibition of LPS-induced cell proliferation at 10^-4 M after 48 hrs by MTT assay; assay type: functional; how it was run: as §1

CC1=CC2C[C@]3(C)CC[C@H]4[C@H](C)C(=O)O[C@@H]4C13OO2 (some centres undefined)
EC50 (Plasmodium falciparum): 0.729 µg/mL (≈ 2.76 µM)

CC(=O)Oc1cc(C)c2c(c1C)[C@@H]1OC(=O)[C@@H](C)[C@@H]1CC2
Activity [1]: Non-toxic
Activity [2]: Non-toxic
Activity [3]: Non-toxic
Activity [4]: Non-toxic
Activity [5]: Non-toxic
Activity [6]: Non-toxic
inhibition at 1 µM [7]: 18.3%
inhibition at 10 µM [8]: 26.8%
inhibition at 100 µM [9]: 47.6%
inhibition (B): Dose-dependent effect
inhibition at 1 µM [10]: 23.9%
inhibition at 10 µM [11]: 25.6%
inhibition at 100 µM [12]: -36.8%
